From ChEMBL document CHEMBL3856197 (Eur J Med Chem, 2016)
The source made the active and inactive calls. No cut-off for these calls is given here.

What was measured:
[1] = Growth inhibition of BMOL-NT cells; assay type: cell-based; details: mouse
Method in brief: (§1)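 BMOL-NT (low passage, p<15) or BMOL-T (p>30) mouse liver progenitor cells in Williams' E medium. Seeded at 1,500 (NT) or 1,000 (T) cells per well, allowed to attach, then compound added as 2x solution to 1x final. Cellavista imaging twice daily for 5 days or until 80% confluent. Log % well coverage plotted against time; doubling time taken from log-phase linear portion.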

[2] = Growth inhibition of BMOL-T cells; assay type: functional; details: Mus musculus; method in brief: as §1
BMOL-T [3] = experiment: Anticancer activity against BMOL-T cells assessed as cell growth inhibition at 10 uM; assay type: functional, cell-based; details: Mus musculus; method in brief: as §1
Mus musculus [4] = species on record: Mus musculus; experiment: Cytotoxicity against BMOL-NT cells assessed as cell growth inhibition at 10 uM; assay type: toxicity, cell-based; method in brief: as §1
Mus musculus [5] = species on record: Mus musculus; experiment: Cytotoxicity against BMOL-NT cells assessed as induction of cell death at 100 uM; assay type: toxicity, cell-based
Method in brief: (§2)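 Mouse bipotential oval (liver progenitor) line BMOL-NT (passage <15) grown in Williams' E medium with 5% FBS, EGF, IGF-II and insulin. Plated at 1,500 cells/well; next day compound added as a 2x solution to give 1x final. Confluency imaged on Cellavista twice daily for 5 days or until 80% confluent. Growth curves plotted from log confluency; doubling time taken from the log-phase linear portion.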

BMOL-T [6] = experiment: Anticancer activity against BMOL-T cells assessed as cell growth inhibition at 100 uM; assay type: functional, cell-based; details: Mus musculus; method in brief: as §1
[7] = Induction of apoptosis in BMOL-NT cells assessed as increase in fragmented DNA at 10 uM measured after 3 days relative to control; assay type: cell-based; details: mouse, 72 h
Method in brief: (§3)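 BMOL-NT or BMOL-T cells, compound at 10 μM for three days. Fixed in 4% paraformaldehyde/0.1% Triton X-100, DNA fragmentation labelling reaction 60 min at 37 °C, nuclear dye 5 min, Cellavista imaging. Cisplatin 8 μg/mL for 24 h as positive control. Apoptotic index is % cells with fragmented DNA per well, three cell lots.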

[8] = biological target: T1, Nuclear factor NF-kappa-B p100 subunit (Mus musculus) (UniProt Q9WTK5); experiment: Inhibition of NF-kappaB2 in BMOL-T cells assessed as reduction in p52 formation by western blot analysis relative to control; assay type: cell-based; details: concentration not given here
T1 sequence (whole entry): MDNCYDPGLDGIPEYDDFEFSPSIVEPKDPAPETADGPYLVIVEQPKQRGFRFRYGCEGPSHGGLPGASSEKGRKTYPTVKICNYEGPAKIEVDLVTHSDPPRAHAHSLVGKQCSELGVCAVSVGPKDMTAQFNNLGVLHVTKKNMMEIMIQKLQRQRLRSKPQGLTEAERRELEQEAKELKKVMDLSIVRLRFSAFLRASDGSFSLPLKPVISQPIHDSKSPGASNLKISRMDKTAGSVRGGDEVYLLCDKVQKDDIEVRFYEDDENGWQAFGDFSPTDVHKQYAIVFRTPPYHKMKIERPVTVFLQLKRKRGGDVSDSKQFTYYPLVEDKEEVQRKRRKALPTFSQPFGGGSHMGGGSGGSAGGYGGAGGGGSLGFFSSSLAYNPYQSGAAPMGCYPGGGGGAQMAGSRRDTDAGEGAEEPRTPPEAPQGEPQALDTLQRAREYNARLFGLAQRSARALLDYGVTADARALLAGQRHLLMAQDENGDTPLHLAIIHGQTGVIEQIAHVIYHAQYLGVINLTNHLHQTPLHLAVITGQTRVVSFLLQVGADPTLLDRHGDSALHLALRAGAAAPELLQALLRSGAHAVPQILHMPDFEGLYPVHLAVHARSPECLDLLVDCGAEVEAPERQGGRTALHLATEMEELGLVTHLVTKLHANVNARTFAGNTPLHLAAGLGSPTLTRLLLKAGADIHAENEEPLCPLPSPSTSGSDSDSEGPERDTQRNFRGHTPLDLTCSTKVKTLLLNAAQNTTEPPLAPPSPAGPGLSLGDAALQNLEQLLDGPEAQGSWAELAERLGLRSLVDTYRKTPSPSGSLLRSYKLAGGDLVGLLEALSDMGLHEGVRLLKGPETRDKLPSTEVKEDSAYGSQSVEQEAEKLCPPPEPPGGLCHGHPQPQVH
Method in brief: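 BMOL-T cells exposed to compound as in the growth assay, lysed in DISC buffer. Western blot with primary antibodies overnight and HRP secondaries 1 h, all diluted in 5% skim milk in TBS-T, chemiluminescent detection. Bands normalised to β-actin; p52/p100 ratio and phospho-p65 compared with control.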

[9] = Induction of apoptosis in BMOL-T cells assessed as increase in fragmented DNA at 10 uM measured after 3 days relative to control; assay type: functional, Mus musculus; method in brief: as §3
[10] = Antimitotic activity against BMOL-T cells assessed as mitotic index at 10 uM measured after 3 days by phosphohistone H3 staining-based method relative to control; assay type: functional, Mus musculus
Method in brief: (§4)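 BMOL-NT or BMOL-T cells, compound at 10 μM for three days. Fixed in 4% paraformaldehyde/0.1% Triton X-100, then phospho-histone H3 antibody 60 min at room temperature with nuclear counterstain, Cellavista imaging. Colcemid 1 μg/mL overnight as positive control. Mitotic index is % positive cells per well, mean of replicate wells, three cell lots.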

Mus musculus [11] = species on record: Mus musculus; experiment: Cytotoxicity against BMOL-NT cells assessed as doubling time at 0 to 10 uM; assay type: toxicity, cell-based; method in brief: as §1
[12] = Growth inhibition of BMOL-T cells assessed as increase in doubling time at 8 uM after 2 days relative to control; assay type: functional, Mus musculus; design: scale not given: the % may be the effect or the level left; method in brief: as §1
[13] = Growth inhibition of BMOL-T cells assessed as increase in doubling time at 10 uM after 2 days relative to control; assay type: functional, Mus musculus; design: scale not given: the % may be the effect or the level left; method in brief: as §1
[14] = Anticancer activity against BMOL-T cells assessed as doubling time at 8 uM; assay type: functional, Mus musculus; method in brief: as §1
[15] = Anticancer activity against BMOL-T cells assessed as doubling time at 10 uM; assay type: functional, Mus musculus; method in brief: as §1
[16] = Anticancer activity against BMOL-T cells assessed as doubling time at 0 to 6 uM; assay type: functional, Mus musculus; method in brief: as §1
[17] = Antimitotic activity against BMOL-NT cells assessed as reduction in mitotic index at 10 uM measured after 3 days by phosphohistone H3 staining-based method; assay type: cell-based; design: scale not given: the % may be the effect or the level left; details: mouse, 72 h; method in brief: as §4
[18] = Growth inhibition of BMOL-NT cells assessed as population doubling time at 1 uM (reference value: 29 to 32.5 hrs); assay type: cell-based; details: mouse; method in brief: as §1
[19] = Growth inhibition of BMOL-T cells assessed as doubling time at 1 uM (reference value: 27 to 34 hrs); assay type: functional, Mus musculus; method in brief: as §1
[20] = Growth inhibition of BMOL-T cells assessed as doubling time at 10 uM (reference value: 27 to 34 hrs); assay type: functional, Mus musculus; method in brief: as §1
[21] = Growth inhibition of BMOL-NT cells assessed as increase in doubling time at 8 uM after 2 days relative to control; assay type: cell-based; design: scale not given: the % may be the effect or the level left; details: mouse, 48 h; method in brief: as §1
[22] = Growth inhibition of BMOL-NT cells assessed as doubling time at 4 uM (reference value: 29 to 32.5 hrs); assay type: cell-based; details: mouse; method in brief: as §1
[23] = Growth inhibition of BMOL-NT cells assessed as population doubling time at 2 uM (reference value: 29 to 32.5 hrs); assay type: cell-based; details: mouse; method in brief: as §1
[24] = Growth inhibition of BMOL-NT cells assessed as increase in doubling time at 10 uM after 2 days relative to control; assay type: cell-based; design: scale not given: the % may be the effect or the level left; details: mouse, 48 h; method in brief: as §1
[25] = Growth inhibition of BMOL-NT cells assessed as doubling time at 8 uM (reference value: 29 to 32.5 hrs); assay type: cell-based; details: mouse; method in brief: as §1
[26] = Growth inhibition of BMOL-NT cells assessed as doubling time at 10 uM (reference value: 29 to 32.5 hrs); assay type: cell-based; details: mouse; method in brief: as §1
[27] = test system: BMOL-NT cells (Mus musculus); experiment: Growth inhibition of BMOL-NT cells at 10 uM after 2 days relative to control; details: 48 h, read-out: GI
[28] = Growth inhibition of BMOL-T cells assessed as doubling time at 2 uM (reference value: 27 to 34 hrs); assay type: functional, Mus musculus; method in brief: as §1
[29] = Growth inhibition of BMOL-T cells assessed as doubling time at 8 uM (reference value: 27 to 34 hrs); assay type: functional, Mus musculus; method in brief: as §1
[30] = Growth inhibition of BMOL-T cells assessed as doubling time at 0.5 uM (reference value: 27 to 34 hrs); assay type: functional, Mus musculus; method in brief: as §1
[31] = Growth inhibition of BMOL-NT cells assessed as population doubling time at 0.5 uM (reference value: 29 to 32.5 hrs); assay type: cell-based; details: mouse; method in brief: as §1
Mus musculus [32] = species on record: Mus musculus; experiment: Cytotoxicity against BMOL-NT cells assessed as induction of cell death up to 100 uM; assay type: toxicity, cell-based; method in brief: as §2

Q: What does the source list for `CCCCCc1ccc(Nc2ccc3c(c2)C(=O)N(C2CCC(=O)NC2=O)C3=O)cc1` (stereo not drawn)?
A: GI50 [1]: 60 µM; GI50 [2]: 60 µM; growth inhibition (GI) (BMOL-T [3]): Active; Activity (Mus musculus [4]): Non-Toxic

Q: Which Activity (Mus musculus [5]) does the source give for `CCCCCc1ccc(Nc2cccc3c2C(=O)N(C2CCC(=O)NC2=O)C3=O)cc1` (stereo not drawn) here?
A: Toxic

Q: What about the GI50 [1] of the same compound?
A: 100 µM

Q: And the GI50 [2]?
A: 100 µM

Q: What about the “growth inhibition (GI)” value (BMOL-T [6]) of the same compound?
A: Active

Q: Which results are given for `CC(C)c1ccc(Nc2cccc3c2C(=O)N(C2CCC(=O)NC2=O)C3=O)cc1` (stereo not drawn)?
A: GI50 [1]: 60 µM; fold change (FC) [7]: 1.5; inhibition [8]: 30%; GI50 [2]: 40 µM; fold change (FC) [9]: 1.6 - 4; growth inhibition (GI) (BMOL-T [3]): Active; Activity [10]: 34%; Time (Mus musculus [11]): 31 h; Activity (Mus musculus [4]): Non-Toxic; Activity [12]: 11%; Activity [13]: 26 - 27%; Time [14]: 26 h; Time [15]: 30 h; Time [16]: 23 h; Activity [17]: Non-Toxic

Q: For `Nc1cccc2c1CN(C1CCC(=O)NC1=O)C2=O` (stereo not drawn) [LENALIDOMIDE], which Activity (Mus musculus [5]) is on record?
A: Toxic

Q: And the GI50 [1]?
A: 100 µM

Q: Which Activity (Mus musculus [5]) does the source give for `O=C1CCC(N2C(=O)c3ccccc3C2=O)C(=O)N1` (stereo not drawn) [THALIDOMIDE] here?
A: Toxic

Q: And the GI50 [1]?
A: 100 µM

Q: With `CNC(=O)c1cc(Oc2ccc(NC(=O)Nc3ccc(Cl)c(C(F)(F)F)c3)cc2)ccn1` [SORAFENIB] as the compound, how does the Time [18] read?
A: 32.5 to 34.7 h

Q: What about the Time [19] of the same compound?
A: 33.2 to 34.2 h

Q: And the fold change (FC) [7]?
A: 2.5 to 18.1

Q: And the “fold change (FC)” value [9]?
A: 38

Q: And the Time [20]?
A: 79 h

Q: What about the Activity [21] of the same compound?
A: 100 to 128%

Q: And the Activity [10]?
A: 62%

Q: And the Time [22]?
A: 37.4 to 37.9 h

Q: What about the Time [23] of the same compound?
A: 33.3 to 33.7 h

Q: And the Activity [24]?
A: 101 to 134%

Q: What about the Activity [12] of the same compound?
A: 36 - 144%

Q: What about the Activity [13] of the same compound?
A: 193 - 235%

Q: And the Time [25]?
A: 58 to 74 h

Q: And the Time [26]?
A: 68 h

Q: And the inhibition of growth at 10 µM [27]?
A: 70%

Q: And the Time [28]?
A: 34.4 to 35 h

Q: What about the Time [29] of the same compound?
A: 65 to 66 h

Q: What about the Time [30] of the same compound?
A: 28.05 to 35 h

Q: And the Activity [17]?
A: 66 to 87%

Q: And the Time [31]?
A: 31.9 to 32.5 h

Q: With `O=CC#Cc1ccc2c(c1)C(=O)N(C1CCC(=O)NC1=O)C2=O` (stereo not drawn) as the compound, how does the Activity (Mus musculus [32]) read?
A: Non-Toxic

Q: Which Activity (Mus musculus [5]) does the source give for `CC(C)(C)c1ccc(Nc2ccc3c(c2)C(=O)N(C2CCC(=O)NC2=O)C3=O)cc1` (stereo not drawn) here?
A: Toxic

Q: And the GI50 [1]?
A: 100 µM

Q: And the GI50 [2]?
A: 100 µM

Q: What about the “growth inhibition (GI)” value (BMOL-T [6]) of the same compound?
A: Active

Q: With `O=CC#Cc1cccc2c1C(=O)N(C1CCC(=O)NC1=O)C2=O` (racemic) as the compound, how does the Activity (Mus musculus [32]) read?
A: Non-Toxic
